Drawing on ChEMBL document CHEMBL1125797, “Synthesis, characterization and myocardial uptake of cationic bis(arene)technetium(I) complexes” (J Med Chem, 1991), this text covers Plasma binding and Dose/g for 17 substances.

The species named for data set [1] is Rattus norvegicus. In words: The compound was tested for the plasma binding in rat. The data set is classed as ADME, organism-based.
Data set [2] in a line: Plasma protein binding (human). The data set is classed as ADME, cell-free. An outline of the steps: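 Test substance (0.02 mL) was added to 1.0 mL of heparinized fresh human plasma and incubated about 15 min. Duplicate samples were passed through Sephadex G-25 desalting columns by centrifugation. Eluate and gel were γ-counted for 1 min or to 1% σ error. % bound = net cpm eluate / net cpm (eluate + gel) × 100.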

In data set [3] the test system is Rattus norvegicus. In words: Biodistribution of compound in rat blood after 5 min of administration. The data set is classed as ADME, organism-based. To be noted: in vivo. An outline of the steps:
(§1)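 Female Sprague-Dawley rats (150–200 g) received the complex in normal saline (~12.5 μCi/mL) through a lateral tail vein at ~25 μCi/kg. Rats were killed by cervical dislocation 5 min after injection. Tissues were washed with saline, blotted, weighed and γ-counted to give percent injected dose/g tissue.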

Data set [4] has as its system Rattus norvegicus. The data set is described as follows: Biodistribution of compound in rat heart after 5 min of administration. The data set is classed as ADME, organism-based. To be noted: in vivo. An outline of the steps:
as §1

For data set [5], the system named is Rattus norvegicus. The data set is described as follows: Biodistribution of compound in rat kidney after 5 min of administration. The data set is classed as ADME, organism-based. To be noted: in vivo. In a few lines:
as §1

The subject of data set [6] is Rattus norvegicus. The data set is described as follows: Biodistribution of compound in rat lung after 5 min of administration. The data set is classed as ADME, organism-based. To be noted: in vivo. An outline of the steps:
as §1

Data set [7] deals with Rattus norvegicus. In words: (§2) Biodistribution of compound in rat muscle after 5 min of administration. The data set is classed as ADME, organism-based, Muscle tissue. The following applies: in vivo. An outline of the steps:
as §1

Data set [8] relates to Rattus norvegicus. In words: Biodistribution of compound in rat liver after 5 min of administration. The data set is classed as ADME, organism-based. To be noted: in vivo. In a few lines:
as §1

Data set [9] can be described thus: as §2. The data set is classed as ADME, organism-based, Muscle tissue. To be noted: in vivo. In a few lines:
as §1

The subject of data set [10] is Rattus norvegicus. In words: Biodistribution of compound in rat brain after 5 min of administration. The data set is classed as ADME, organism-based. To be noted: in vivo.

For the substance Bis(5-isopropyl-m-xylene)technetium, the Plasma binding in [1] is listed as 18%; in [2], 80%. Moreover, the Dose/g in [3] is on record as 0.18%; in data set [4], 3.2%; in data set [5], 6.5%; in data set [6], 1.3%; in data set [7], 0.7%; in [8], 0.38%.

Consider “Bis(1,2,4,5-tetramethylbenzene)technetium”, for which the Plasma binding in data set [1] is 18%; in [2] it was 42%. For the same substance, the Dose/g was determined as 0.28% in [3]; 2.3% in data set [4]; 9.8% in data set [5]; 1.3% in [6]; 0.72% in data set [9]; 0.02% in data set [10]. The substance further registered a Dose/g in [8] of 0.9%.

In the case of Bis(1,4-diethylbenzene)technetium, the results for the Plasma binding in data set [1] and in [2] were 16% and 60%, respectively. The Dose/g was 0.13% in [3]; 3.8% in data set [4]; 5.4% in data set [5]; 1.4% in data set [6]; 0.66% in data set [9]; 0.03% in data set [10]. In data set [8], the Dose/g is recorded as 0.58%.

As for BIS(PENTAMETHYLBENZENE) TECHNETIUM, the Plasma binding was 57% in data set [1] and 55% in [2]. Moreover, the Dose/g in data set [3] is reported as 0.14%; in [4], 3.5%; in [5], 5.5%; in data set [6] it was 1.6%; in data set [9] it was 0.66%; in data set [10] it was 0.02%. This substance registered a Dose/g in data set [8] of 0.45%.

Consider Bis(1,3,5-triethylbenzene)technetium, for which the figures for the Plasma binding in data set [1] and in data set [2] were 48% and 83%, respectively. Moreover, the Dose/g in [3] stood at 0.24%; in data set [4], 2.8%; in data set [5], 7.3%; in data set [6] it was 1.1%; in data set [9], 0.63%; in data set [10], 0.04%. The same substance returned a Dose/g in data set [8] of 1.4%.

Consider Bis(1,2-diethylbenzene)technetium, for which the Plasma binding in [1] is recorded as 21%; in data set [2], 84%. Besides, the Dose/g came to 0.1% in data set [3]; 3% in data set [4]; 7.8% in [5]; 1.3% in [6]; 0.58% in data set [9]; 0.03% in [10]. In [8], this substance returned a Dose/g of 0.62%.

As to “Bis(1,1,4,6-tetramethylindane)technetium”, the Plasma binding in [1] was 75%; in data set [2], 94%. Further, the Dose/g in data set [3] amounted to 0.35%; in data set [4], 3.4%; in [5] it was 6.4%; in data set [6], 1.5%; in data set [9], 0.66%; in [10] it was 0.04%. Besides, in [8], the Dose/g worked out at 0.73%.

Take “Bis(1-methyl-(2-propyl)benzene)technetium”: the Plasma binding in data set [1] worked out at 27%; in data set [2], 75%. Further, the Dose/g in data set [3] was found to be 0.16%; in data set [4] it was 2.5%; in data set [5], 5%; in [6] it was 1.1%; in data set [7] it was 0.56%; in [8], 0.42%.

For the substance BIS(DODECAHYDROTRIPHENYLENE) TECHNETIUM, the Plasma binding was determined as 34% in data set [1] and 84% in [2]. Further, the Dose/g was 0.16% in data set [3]; 2.6% in data set [4]; 12% in [5]; 1% in data set [6]; 0.55% in data set [9]; 0.02% in data set [10]. The Dose/g in [8] came to 1%.

On to BIS(HEXAETHYLBENZENE) TECHNETIUM, for which the Plasma binding in data set [1] came out at 50%; in data set [2], 84%. Further, the Dose/g in data set [3] was found to be 0.4%; in data set [4], 1.3%; in data set [5], 10%; in data set [6], 5.7%; in [9] it was 0.33%; in data set [10], 0.06%. In addition, in [8], the Dose/g amounted to 8.4%.

Consider Bis(1,3-diethylbenzene)technetium, for which the results for the Plasma binding in data set [1] and in data set [2] were 19% and 64%, respectively. The Dose/g in data set [3] was found to be 0.09%; in data set [4] it was 2.8%; in [5], 5.1%; in [6], 1.2%; in [9], 0.64%; in data set [10] it was 0.03%. In addition, the Dose/g in data set [8] is reported as 0.46%.

In the case of BIS(HEXAMETHYLBENZENE)TECHNETIUM, the results for the Plasma binding in [1] and in [2] were 57% and 72%, respectively. Besides, the Dose/g turned out to be 0.16% in data set [3]; 3% in data set [4]; 6.2% in [5]; 1.2% in [6]; 0.55% in data set [9]; 0.03% in [10]. In data set [8], this substance came in with a Dose/g of 0.79%.

As for “Bis(1,3,5-tri-tert-butylbenzene)technetium”, the Plasma binding amounted to 60% in data set [1] and 81% in data set [2]. Further, the Dose/g in data set [3] was found to be 0.49%; in data set [4], 1%; in [5], 8%; in [6] it was 1.3%; in data set [9] it was 0.38%; in data set [10], 0.04%. Besides, the Dose/g in data set [8] was found to be 2%.

For BIS(TRINDAN) TECHNETIUM, the values for the Plasma binding in data set [1] and in data set [2] were 23% and 27%, respectively. Besides, the Dose/g in data set [3] is listed as 0.09%; in data set [4], 1.5%; in data set [5], 9.3%; in [6], 1%; in data set [9] it was 0.49%; in data set [10], 0.02%. The substance also yielded a Dose/g in data set [8] of 1%.

In the case of “Bis(1,2,3,4,5,6,7,8-octahydroanthracene)technetium”, the Plasma binding worked out at 32% in [1] and 35% in data set [2]. Further, the Dose/g was found to be 0.16% in data set [3]; 1.8% in [4]; 9.1% in [5]; 0.9% in data set [6]; 0.48% in data set [9]; 0.02% in data set [10]. For the same substance, the Dose/g in data set [8] turned out to be 0.79%.

Regarding “Bis(1,1,4,6,7-pentamethylindane)technetium”, the Plasma binding in [1] is on record as 81%; in [2] it was 95%. The Dose/g in data set [3] turned out to be 0.49%; in data set [4], 3.3%; in data set [5], 5%; in data set [6], 2.5%; in [9], 0.56%; in data set [10], 0.06%. This substance showed a Dose/g in [8] of 1.2%.

Take Bis(4,6-dimethylindane)technetium: the Plasma binding in data set [1] came out at 54%; in data set [2], 57%. Also, the Dose/g in data set [3] is 0.12%; in [4], 3.6%; in data set [5], 8.4%; in [6], 1.4%; in data set [9] it was 0.42%; in data set [10], 0.03%. This substance gave a Dose/g in [8] of 0.66%.
